Results collected from several papers.
Target: Casein kinase I isoform delta (CSNK1D, Homo sapiens, UniProt P48730)

Compound	observed	action	technique	tested at	quantity	result
Cn1cc(-c2cc(F)cc(N3CCn4c(cc5c4CCCC5)C3=O)c2CO)cc(Nc2ccc(N3CCN(C4COC4)CC3)cn2)c1=O	enzyme activity	inhibitor	–	0.1 µM	inhibition	6%
COc1ncccc1-c1cnn2ccc(N3CCN(C(=O)OC(C)C)CC3)nc12	binding	–	competition with immobilised ligand	1 µM	remaining binding	85%
Cn1cncc1[C@@](O)(COc1ccc(C#N)cc1-c1ccc(OC(F)(F)F)cc1)c1ccc(C#N)cc1	cell-free assay	–	competition with immobilised ligand	1 µM	remaining binding	94%
CC(C)(C)c1cc(C=C(C#N)C#N)cc(Br)c1O	enzyme activity	inhibitor	–	0.5 µM	remaining activity	85.5%
Cn1cc(-c2cccc(N3CCc4c(sc5c4CC(C)(C)C5)C3=O)c2CO)cc(Nc2ccncn2)c1=O	enzyme activity	inhibitor	–	1 µM	inhibition	0%
O=c1[nH]c2ccccc2n1C1CCN(Cc2ccc(-c3[nH]c4cc5ncnc5cc4nc3-c3ccccc3)cc2)CC1	cell-free assay	–	–	0.5 µM	remaining signal	100%
Nc1ncc(-c2nc(N3CCOCC3)nc(N3CCOCC3)n2)c(C(F)F)n1	binding	–	competition with immobilised ligand	10 µM	remaining binding	90%
Cc1nn(C)cc1-c1nc2c(N3CCN(Cc4ccc(Cl)cc4)CC3)c(Cl)cnc2[nH]1	binding	–	competition with immobilised ligand	1 µM	remaining binding	100%
